Assay results as given in article PMC4629265 (Acta Pharmaceutica Sinica. B, 2015).

Tests used:
Format in all cases: cell-based
Vero cells = assay: Cytotoxicity on Vero cells, CPE method; settings: 3 d
Procedure, shortened: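 Vero cells were seeded at 3×10⁴ cells/well and incubated overnight. Test compounds were then added at different concentrations in triplicate and incubated 3 d, with cytotoxicity scored by CPE. TC50, the concentration inhibiting 50% of cell growth versus untreated controls, was calculated by Reed and Muench.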

HCV = assay: Anti-HCV assay in infected Huh7.5 cells, HCV RNA by RT-PCR; settings: Hepatitis C virus, Huh7.5, 96 h, read-out: IC50 (anti-HCV activity)
Procedure, shortened: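 Huh7.5 cells (DMEM, 10% inactivated FBS) were seeded at 3×10⁴ cells/cm². After 6 h they were infected with chimeric J6/JFH/JC1 HCV stock (45 u/cell) and given test compound at the same time, with an NS3/4A protease inhibitor as positive control. At 96 h, intracellular total RNA was extracted and HCV RNA quantified by one-step RT-PCR. IC50 was calculated by Reed & Muench.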

[1] = Cytotoxicity in Huh7.5 cells, MTT assay; settings: human
Procedure, shortened: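 Huh7.5 cells were plated at 1×10⁴ cells/well. After 6 h the medium was replaced with fresh medium containing test compound at various concentrations. Viability was read by MTT at 96 h, and CC50 was calculated by the Reed & Muench method.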

EV71 (strain SZ-98) = assay: Anti-EV71 assay in Vero cells, CPE method; settings: EV71 strain SZ-98, Vero cells
Procedure, shortened: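 Vero cells (MEM, 10% FBS) at 3×10⁴ cells/well were infected with 100TCID50 EV71 strain SZ-98. Test compounds were added immediately at various concentrations and incubated another 48 h. Cytopathic effect was scored, with pirodavir as positive control. IC50 was determined by the Reed and Muench method.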

CCC(=O)Nc1cc(C(=O)Nc2ccc(C(C)C)cc2)ccc1OC [Compound 22, N-(4-Iso-propylphenyl)-4-methoxy-3-propionamidobenzamide]
TC50 (Vero cells): >65.35 µM

CCC(=O)Nc1cc(C(=O)Nc2ccc(C(C)(C)C)cc2)ccc1OC [Compound 23, N-(4-tert-Butylphenyl)-4-methoxy-3-propionamidobenzamide]
IC50 (HCV): 0.57 µM | CC50 at 96 h [1]: 30.7 ± 1.25 µM | TC50 (Vero cells): 36.24 ± 0.00 µM

CCCCc1ccc(NC(=O)c2ccc(OC)c(NC(=O)CC)c2)cc1 [Compound 24, N-(4-Butylphenyl)-4-methoxy-3-propionamidobenzamide]
TC50 (Vero cells): 36.24 ± 0.00 µM

CCC(=O)Nc1cc(C(=O)Nc2ccc(C3CCCCC3)cc2)ccc1OC [Compound 25, N-(4-Cyclohexylphenyl)-4-methoxy-3-propionamidobenzamide]
IC50 (HCV): 2.36 ± 0.12 µM | CC50 at 96 h [1]: 122 ± 2.6 µM

CCC(=O)Nc1cc(C(=O)Nc2ccc(C#N)cc2)ccc1OC [Compound 26, N-(4-Cyanophenyl)-4-methoxy-3-propionamidobenzamide]
TC50 (Vero cells): 297.67 µM

CCC(=O)Nc1cc(C(=O)Nc2ccc(N3CCN(C)CC3)cc2)ccc1OC [Compound 27, N-(4-(4-Methylpiperazin-1-yl)phenyl)-4-methoxy-3-propionamidobenzamide]
anti-EV71 activity (in words) (EV71 (strain SZ-98)): did not display antiviral activity | TC50 (Vero cells): 291.60 ± 0.00 µM

CNc1cc(C(=O)Nc2cccc(Cl)c2)ccc1OC [Compound 28, N-(3-Chlorophenyl)-4-methoxy-3-(methylamino)benzamide]
TC50 (Vero cells): 110.50 ± 0.00 µM

CCc1ccc(NC(=O)c2ccc(OC)c(NC)c2)cc1 [Compound 29, N-(4-Ethylphenyl)-4-methoxy-3-(methylamino)benzamide]
TC50 (Vero cells): >26.09 µM

CNc1cc(C(=O)Nc2ccc(C(C)C)cc2)ccc1OC [Compound 30, N-(4-iso-propylphenyl)-4-methoxy-3-(methylamino)benzamide]
TC50 (Vero cells): >8.29 µM

CNc1cc(C(=O)Nc2ccc(C(C)(C)C)cc2)ccc1OC [Compound 31, N-(4-tert-Butylphenyl)-4-methoxy-3-(methylamino)benzamide]
IC50 (HCV): 32 ± 2.14 µM | CC50 at 96 h [1]: 56.6 ± 4.2 µM | TC50 (Vero cells): 34.23 ± 0.00 µM

CCCCc1ccc(NC(=O)c2ccc(OC)c(NC)c2)cc1 [Compound 32, N-(4-Butylphenyl)-4-methoxy-3-(methylamino)benzamide]
TC50 (Vero cells): 41.12 ± 0.00 µM

CNc1cc(C(=O)Nc2ccc(C3CCCCC3)cc2)ccc1OC [Compound 33, N-(4-Cyclohexylphenyl)-4-methoxy-3-(methylamino)benzamide]
IC50 (HCV): 34.6 ± 3.1 µM | CC50 at 96 h [1]: 40 ± 7.25 µM

CNc1cc(C(=O)Nc2ccc(C#N)cc2)ccc1OC [Compound 34, N-(4-Cyanophenyl)-4-methoxy-3-(methylamino)benzamide]
TC50 (Vero cells): >79.07 µM

CCC(=O)Nc1cc(C(=O)Nc2ccc(Cl)cc2)ccc1O [Compound 35, N-(4-Chlorophenyl)-4-hydroxy-3-propionamidobenzamide]
TC50 (Vero cells): 100.79 ± 0.00 µM

CCC(=O)Nc1cc(C(=O)Nc2ccc(C(C)(C)C)cc2)ccc1O [Compound 36, N-(4-tert-Butylphenyl)-4-hydroxy-3-propionamidobenzamide]
TC50 (Vero cells): 86.08 ± 0.00 µM

CCC(=O)Nc1cccc(C(=O)Nc2ccc(Cl)cc2)c1 [Compound 41, N-(4-Chlorophenyl)-3-propionamidobenzamide]
IC50 (HCV): 7.12 ± 2.48 µM | CC50 at 96 h [1]: > 200 µM | TC50 (Vero cells): 106.12 ± 0.00 µM

CNc1cccc(C(=O)Nc2ccc(Cl)cc2)c1 [Compound 42, N-(4-Chlorophenyl)-3-(methylamino)benzamide]
IC50 (HCV): 19.5 ± 7.18 µM | CC50 at 96 h [1]: 164 ± 9.84 µM | TC50 (Vero cells): >28.5 µM

CCC(=O)Nc1cc(C(=O)CNc2ccc(C)cc2)ccc1OC [Compound 49, N-(2-Methoxy-5-(2-(p-tolylamino)acetyl)phenyl)propionamide]
anti-EV71 activity (in words) (EV71 (strain SZ-98)): inactive | TC50 (Vero cells): 98.31 µM

CCC(=O)Nc1cc(C(=O)CNc2ccc(C(C)(C)C)cc2)ccc1OC [Compound 50, N-(5-(2-((4-(tert-Butyl)phenyl)amino)acetyl)-2-methoxyphenyl)propionamide]
anti-EV71 activity (in words) (EV71 (strain SZ-98)): inactive | TC50 (Vero cells): >20.14 µM

CNc1cc(C(=O)CNc2ccccc2)ccc1OC [Compound 54, 1-(4-Methoxy-3-(methylamino)phenyl)-2-(phenylamino)ethanone]
anti-EV71 activity (in words) (EV71 (strain SZ-98)): inactive | TC50 (Vero cells): 167.11 ± 34.70 µM

CNc1cc(C(=O)CNc2ccc(Cl)cc2)ccc1OC [Compound 55, 2-((4-Chlorophenyl)amino)-1-(4-methoxy-3-(methylamino)phenyl)ethanone]
anti-EV71 activity (in words) (EV71 (strain SZ-98)): inactive | TC50 (Vero cells): 73.10 ± 0.00 µM

CCOC(=O)c1ccc(OCCC2CCN(c3ccc(C)nn3)CC2)cc1 [Pirodavir, pirodavir, reference compound]
TC50 (Vero cells): 49.78 ± 3.96 µM

CCC[C@H](NC(=O)[C@@H]1[C@H]2CCC[C@H]2CN1C(=O)[C@@H](NC(=O)[C@@H](NC(=O)c1cnccn1)C1CCCCC1)C(C)(C)C)C(=O)C(=O)NC1CC1 [VX-950, telaprevir, reference compound]
IC50 (HCV): 0.01 µM | CC50 at 96 h [1]: 21.3 ± 4.7 µM

N-(2,3-Dihydrobenzo[b][1,4]dioxin-6-yl)-4-methyl-3-(methylamino)benzamide [Compound 44]
anti-EV71 activity (in words) (EV71 (strain SZ-98)): poor | TC50 (Vero cells): 322.65 ± 0.00 µM

N-(2,3-Dihydrobenzo[b][1,4]dioxin-6-yl)-4-methyl-3-propionamidobenzamide [Compound 43]
anti-EV71 activity (in words) (EV71 (strain SZ-98)): poor | TC50 (Vero cells): 196.10 ± 0.00 µM
